Laboratory results taken from ChEMBL document CHEMBL1146316, “Novel antitumor agent family of 1H-benzo[c,d]indol-2-one with flexible basic side chains: synthesis and biological evaluation” (Bioorg Med Chem, 2007).

Key:
P388 = experiment: Cytotoxicity against mouse P388 cells by microculture tetrazolium-formazan method; assay type: functional, cell-based
How it was run: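 Murine P388 leukemia cells were assayed by the microculture tetrazolium–formazan method, and the IC50 was reported as the cytotoxicity value.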

A549 = experiment: Cytotoxicity against human A549 cells by sulforhodamine B dye-staining method; assay type: functional, cell-based
How it was run: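 Human lung cancer A549 cells were stained with sulforhodamine B dye, and the IC50 was reported as the cytotoxicity value.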

SMILES	IC50 (P388)	IC50 (A549)
CN(C)CCCN1C(=O)c2cccc3cccc1c23	7.76 µmol	22.9 µmol
CN(C)CCNCCN1C(=O)c2cccc3cccc1c23	1.69 µmol	0.489 µmol
CN(C)CCN1C(=O)c2cccc3cccc1c23	79.4 µmol	300 µmol
O=C1c2cccc3cccc(c23)N1CCNCCN1C(=O)c2cccc3cccc1c23	13.8 µmol	29.5 µmol
O=C1c2ccc([N+](=O)[O-])c3cccc(c23)N1CCCl	17.8 µmol	52.5 µmol
